# Screens (PubChem BioAssay)
# Shown are actives, neighbours in structure and some others; about 1.5% of the full set was active somewhere.
# Platelet DG rel – inhibitors of platelet dense granule secretion, primary screen, cell-based, MLPCN, human platelets; AID 1663, 2009; inhibition, %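 (compounds screened at 7.5 µM in platelet-rich plasma)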; human platelet-rich plasma, SFLLRN dense granule ATP release, luminescence; hit rate 0.22% among 300,000;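 active means mean replicate score, as percent of positive control, at or above 50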
# STAT1 blocker – STAT1 signaling inhibitors, primary screen, cell-based, HTS, luciferase reporter; NIH 3T3 STAT1-luciferase reporter, IFN-gamma, luminescence; inhibition, % at 5.5 µM; hit rate 0.35% among 200,000; AID 920, 2007;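 active means inhibition above a set limit, the mean inhibition across all tested compounds plus 3 SD, cut at about 34% in these data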;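 further: 0% = IFN-gamma with DMSO and 100% = IFN-gamma with 300 µM nifuroxazide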
# STAT3 inh – IL-6 driven STAT3 reporter inhibitors, primary screen, U3A cells, luciferase, luminescence, MLSCN library; inhibition, % at 5.5 µM; hit rate 0.89% among 190,000; AID 862, 2007; IL-6 STAT3-luciferase reporter; host cell line lacks STAT1;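 active means inhibition above the mean inhibition across all screened compounds plus 3 SD, cut at about 44% in these data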;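 further: 0% = DMSO only wells and 100% = 100 µM nifuroxazide control wells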
# TAG inh – inhibitors of triacylglycerol accumulation, primary screen, cell-based, uHTS, fluorescence, H9c2; H9c2 cells, Nile Red lipid (TAG) fluorescence; cells loaded with 200 µM oleic acid; AID 651582, 2012; inhibition, % at 12.5 µM; hit rate 0.66% among 230,000;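 active means pattern-corrected inhibition of lipid staining of at least 50% with the nuclear-stain viability signal not falling by more than 50%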;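 further: 0% = DMSO wells and 100% = triacsin C control wells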
# PPC-1+TRAIL kill – compounds killing PPC-1 cancer cells with TRAIL present, primary screen, TRAIL potentiator project, ATPLite luminescence, uHTS | PPC-1 cells + TRAIL, ATPLite viability luminescence | cell killing (% activity), % at 4 µM or 5 µM | hit rate 0.41% among 220,000 | AID 1443, 2008;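 active means cell killing above 50% in the first pass at 4 µM, then a duplicate retest at 5 µM averaging 50% or more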;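 further: plate controls were cells with TRAIL plus DMSO for no effect and medium-only wells lacking cells for full effect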
# Lipid droplet – inhibitors of hepatocyte lipid droplet formation, primary screen, imaging, high-throughput imaging, BODIPY stain. inhibition, % at 6.5 µM. AML12 mouse hepatocytes, oleate lipid droplets. hit rate 0.4% among 240,000;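 active means lipid droplet intensity inhibited by at least 50%, with more than 500 cells counted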
#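 material = mouse AML12 hepatocyte cell line, fixed after treatment | also added = 100 µM oleic acid challenge | doses = compound at 6.5 µM only | schedule = overnight exposure | technique = Image-based BODIPY and DAPI two-channel analysis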
# Hep lipid conf – hepatocyte lipid droplet accumulation inhibitors, confirmation, imaging, AML12 mouse hepatocytes, single concentration, high-content. shares compounds with Lipid droplet. BODIPY lipid droplet imaging; droplets induced with 100 µM oleic acid. inhibition, % at 5.2 µM. hit rate 65% among 870. AID 463183, 2010;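 active means inhibition of lipid droplet metric at least 50%, with more than 300 cells in each of four replicates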;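 further: plate controls were DMSO with oleic acid for no effect and 5 µM Triacsin-C for full effect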
# AML12 tox img – AML12 hepatocyte cytotoxicity, counter-screen for hepatic lipid droplet formation project, imaging, DAPI nuclear morphology imaging | AML12 mouse hepatocytes; stronger effect = higher value; cells fed 100 µM oleate overnight | z-score at 5 µM | hit rate 3% among 870 | shares compounds with Lipid droplet; in the data active means z-score above about 6.3;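 further: compound exposure lasted overnight at 37 °C before fixation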
# AML12 tox ATP – AML12 hepatocyte cytotoxicity, confirmation, cytotoxicity control for hepatic lipid droplet formation project, cell-based, single concentration; shares compounds with Lipid droplet; AML12 mouse hepatocyte viability, ATP luminescence; cells loaded with 100 µM oleic acid; cytotoxicity, % at 50 µM; 530 tested, under 10 active; AID 463219, 2010;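 active means cytotoxicity above 50% in each of four replicates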;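 further: compound exposure lasted overnight at 37 °C before the ATP read; 0% = DMSO-treated cells and 100% = wells with no cells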
# TAG conf – triacylglycerol accumulation inhibitors, retest, confirmation, cell-based, single concentration, Nile Red fluorescence, H9c2 | H9c2 lipid accumulation; cells loaded with 200 µM oleic acid | shares compounds with TAG inh | hit rate 71% among 990 | inhibition, % at 12.5 µM;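 active means mean inhibition across replicates of 40% or more; inactive means mean inhibition below 40%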;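 further: plate controls were DMSO only wells for no effect and Triacsin C treated wells for full effect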
# The depositor's hits bear a star; x = no result shown; ! = not confirmed by another sample.
SMILES,Platelet DG rel,STAT1 blocker,STAT3 inh,TAG inh,PPC-1+TRAIL kill,Lipid droplet,Hep lipid conf,AML12 tox img,AML12 tox ATP,TAG conf
CCOc1ccc(CCNC(=O)c2ccc3ccccc3n2)cc1OCC,-1,x,x,43,x,78*,107*,-0.78,22,x
O=C(COc1ccc(Cl)cc1)Nc1ccc2oc(-c3ccncc3)nc2c1,-4,-1,32,25,18,4,x,x,x,x
CC(=O)Oc1ccccc1Cn1c(C)c(C(=O)NCc2ccc(Cl)c(Cl)c2)sc1=O,x,x,x,25,x,x,x,x,x,x
NS(=O)(=O)c1ccc(CNc2ncnc3sccc23)cc1,4,x,x,x,x,-1,x,x,x,x
COc1ccccc1/C=C/C(=O)NCC(=O)N/N=C/c1cc(Br)ccc1OC,2,1,10,54*,-10,73*,106*,-1.1,18,40
COc1ccc(-c2cc(C(F)(F)F)nc(SCCC(=O)NCc3ccccc3)n2)cc1,2,8,9,-7,-5,62*,-6,0.13,x,x
CC(C)(C)OC(=O)C[C@@H]1C/C=C\C[C@H](CC(=O)N[C@H](CO)Cc2ccccc2)C(=O)N2CCC[C@H]2COC1=O,x,x,x,-8,x,x,x,x,x,x
c1cc2c(cc1-c1csc(NNC3=NCCCCC3)n1)OCCO2,-1,-50,-6,x,-2,90*,100*,-0.51,39,x
CCOc1ccccc1NC(=O)C1CCN(C(=O)NCc2ccccc2)CC1,-5,-9,0,63*,3,130*,110*,-0.4,6,47*
O=[N+]([O-])c1ccccc1CS(=O)(=O)c1ccccc1,1,x,x,-8,x,x,x,x,x,x
COc1ccccc1CNC(=O)c1ccc2nc(C)c(N(C)Cc3ccc(NC(C)=O)cc3)n2c1,x,x,x,3,x,x,x,x,x,x
CC1(C(=O)O)CCCN1C(=O)c1cccc(C(F)(F)F)c1 (stereo unspecified),x,x,x,-17,x,x,x,x,x,x
O=C(NCc1nnnn1-c1ccc(F)cc1)c1ccc2c(c1)OCO2,x,x,x,2,x,x,x,x,x,x
COc1ccc(-c2csc(NC(=O)c3ccc(OCC(=O)N4CCOCC4)c(OC)c3)n2)cc1,2,-2,2,x,20,83*,107*,-0.56,53,x
CN(Cc1ccccn1)C(=O)c1cc(COc2ccc(F)c(F)c2)on1,x,x,x,29,x,x,x,x,x,x
N#CC(C#N)=c1ccc2c(c1)N1C(c3ccccc3)=CC(c3ccccc3)C3CCCCC31N=2 (stereo unspecified),10,x,x,89*,11,65*,50,-1.1,x,119*
CC(=O)c1cccc(OCC(=O)N(CCC2=CCCCC2)c2c(N)n(Cc3ccccc3)c(=O)[nH]c2=O)c1,x,x,x,16,x,x,x,x,x,x
CCCC1O[C@@H]2C[C@H]3[C@@H]4CCC5=CC(=O)C=C[C@]5(C)[C@H]4[C@@H](O)C[C@]3(C)[C@]2(C(=O)CO)O1 (stereo partly specified),0,-61,-4,66*,27,118*,113*,2.3,22,79*
CCOc1ccc(CCNC(=O)CCc2nc(-c3ccc(OC)cc3)no2)cc1OCC,29,4,2,52*,12,69*,108*,-0.28,11,39
CCCCN(CCCNC(=O)Cn1nc(CC)n2c(cc3sc(C)cc32)c1=O)Cc1ccccc1,6,x,x,x,x,69*,89*,-0.5,15,x
N#Cc1ccc(S(=O)(=O)N2CCCCC2c2cc(C(=O)NCc3cccnc3)no2)cc1 (stereo unspecified),x,x,x,-17,x,x,x,x,x,x
COCCNc1nc(NCCOC)c2sc(-c3ccccc3)cc2n1,x,x,x,13,x,x,x,x,x,x
CCCCOc1ccc(-c2ncc([N+](=O)[O-])cn2)cc1,-5,x,x,3,-5,51*,19,0.84,x,x
O=C(Cc1ccccc1Cl)c1ccccc1,x,x,x,-8,x,x,x,x,x,x
Cc1ccc(-n2nc(C)c3c(=O)[nH]c(C(F)(F)F)nc32)cc1,1,0,-3,x,10,74*,12,-0.31,x,x
SMILES,Platelet DG rel,STAT1 blocker,STAT3 inh,TAG inh,PPC-1+TRAIL kill,Lipid droplet,Hep lipid conf,AML12 tox img,AML12 tox ATP,TAG conf
Cc1ccccc1OCc1n(CC(=O)OC2CC(C)CCC2C(C)C)c2ccccc2[n+]1C (stereo unspecified),9,0,2,76*!,26,54*!,8,-1.5,x,x
Cc1ccc(C(=O)CC2(O)C(=O)N(CCc3ccccc3)c3ccc(Br)cc32)o1 (stereo unspecified),2,-8,0,51*,18,53*,83*,-0.62,4,24
CCOc1ccc(CCNC(=O)CN2C(=O)NC(CCSC)C2=O)cc1OCC (stereo unspecified),13,-4,-1,23,-9,85*,100*,0.33,14,x
CCOC(=O)[C@@H]1[C@H]2COc3ccc(Br)cc3[C@@H]2N2C(=O)N(c3ccc(C(F)(F)F)cc3)C(=O)[C@@]12C,5,x,x,52*,x,52*,76*,-0.14,5,69*
CCOC(=O)c1c(N/C=C(\C#N)c2nc(-c3ccc(OC(C)=O)cc3)cs2)sc2c1CCC2,x,x,x,21,x,x,x,x,x,x
O=C1C(NS(=O)(=O)c2cccs2)=C(N2CCN(c3cccc(C(F)(F)F)c3)CC2)C(=O)c2ccccc21,12,0,17,60*,14,52*,113*,-0.37,12,78*
CCOc1ccc(CCNC(=O)Cn2c(-c3nonc3N)nc3ccccc32)cc1OCC,x,-5,2,57*,-1,75*,101*,0.99,25,36
CCOc1ccc(CCNC(=O)CN2CCN(Cc3ccccc3C)C2=O)cc1OCC,15,6,6,60*,8,83*,107*,-0.059,12,54*
Cc1onc(-c2ccccc2)c1C(=O)N1CCC(C)(C(=O)O)C1 (stereo unspecified),x,x,x,6,x,x,x,x,x,x
